Target: T1, fibrin (Rattus norvegicus, UniProt P02680+P06399+P14480)
T1 sequence (P06399 20-550 isoform P06399-2 limits assumed): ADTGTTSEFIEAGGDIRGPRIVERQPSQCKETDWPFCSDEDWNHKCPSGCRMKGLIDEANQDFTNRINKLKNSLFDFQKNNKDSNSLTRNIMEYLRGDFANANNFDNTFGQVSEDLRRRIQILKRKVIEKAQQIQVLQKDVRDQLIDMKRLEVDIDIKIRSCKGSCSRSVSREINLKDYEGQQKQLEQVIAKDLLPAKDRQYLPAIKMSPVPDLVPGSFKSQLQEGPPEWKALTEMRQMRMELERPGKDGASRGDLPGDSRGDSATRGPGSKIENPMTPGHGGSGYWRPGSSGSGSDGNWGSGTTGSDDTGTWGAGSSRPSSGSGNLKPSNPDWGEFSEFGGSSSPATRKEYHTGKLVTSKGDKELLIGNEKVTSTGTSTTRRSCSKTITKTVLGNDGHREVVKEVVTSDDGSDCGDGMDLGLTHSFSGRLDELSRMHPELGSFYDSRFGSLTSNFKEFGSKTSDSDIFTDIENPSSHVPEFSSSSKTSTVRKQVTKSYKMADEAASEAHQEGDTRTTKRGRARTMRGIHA
T1 sequence (P14480 33-479 limits assumed): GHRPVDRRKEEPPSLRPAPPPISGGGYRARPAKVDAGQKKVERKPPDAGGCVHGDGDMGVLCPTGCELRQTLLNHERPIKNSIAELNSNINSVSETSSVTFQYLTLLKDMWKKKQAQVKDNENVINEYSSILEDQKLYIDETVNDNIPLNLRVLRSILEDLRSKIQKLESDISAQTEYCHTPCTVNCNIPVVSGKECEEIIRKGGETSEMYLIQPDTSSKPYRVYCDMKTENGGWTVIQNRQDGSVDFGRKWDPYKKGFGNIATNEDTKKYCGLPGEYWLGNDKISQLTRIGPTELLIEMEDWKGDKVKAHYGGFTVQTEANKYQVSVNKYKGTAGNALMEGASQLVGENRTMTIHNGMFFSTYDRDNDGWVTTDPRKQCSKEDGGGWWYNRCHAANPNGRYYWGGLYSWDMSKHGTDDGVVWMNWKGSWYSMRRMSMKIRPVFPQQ
T1 sequence (P02680 26-437 isoform P02680-2 limits assumed): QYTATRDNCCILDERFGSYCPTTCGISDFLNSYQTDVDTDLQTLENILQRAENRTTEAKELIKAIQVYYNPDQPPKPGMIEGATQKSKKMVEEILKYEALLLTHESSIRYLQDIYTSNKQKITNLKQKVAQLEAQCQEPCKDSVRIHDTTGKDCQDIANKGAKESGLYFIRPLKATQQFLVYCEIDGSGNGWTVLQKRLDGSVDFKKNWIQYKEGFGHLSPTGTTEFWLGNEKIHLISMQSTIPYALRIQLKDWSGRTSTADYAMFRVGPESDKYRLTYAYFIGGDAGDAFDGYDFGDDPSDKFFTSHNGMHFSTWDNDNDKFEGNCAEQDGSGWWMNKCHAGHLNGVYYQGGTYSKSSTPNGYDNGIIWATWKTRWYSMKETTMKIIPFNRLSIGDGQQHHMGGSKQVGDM
Assay: brain autoradiography, embolic stroke with rtPA or vehicle
Assay type: in vivo
Conditions: rtPA-treated animals
Outline: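 Rats with embolic clot in ICA/MCA got ~300 μCi probe (0.3–0.4 mL, saline flush) 15–30 min after surgery. About 1 h after clot injection they received rtPA (10 mg/kg i.v., 10% bolus, 90% infused over 30 min) or 1 mL saline. Euthanised after 45 min baseline plus 90 min PET. 2 mm brain sections autoradiographed; ipsilateral/contralateral ICA-MCA ROI activity ratio; mean ± S.E.M.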

- ipsilateral to contralateral ICA-MCA ratio by autoradiography with FBP7: ~1
Substance: rtPA: recombinant tissue plasminogen activator (alteplase), thrombolytic treatment
